BaF3 parental: reduces parental Ba/F3 cell viability, JAK2V617F counter-screen; CellTiter-Glo ATP luminescence; inhibition, % at 5.6 µM; 220,000 tested, 1.1% active;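 active = inhibition above a per-campaign cutoff, the mean inhibition of all tested compounds plus 3 SD, cut at about 27% in these data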;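 also: 0% = DMSO wells and 100% = JAK Inhibitor I control wells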
MT stabilize HCS: microtubule stabilizers in HeLa cells. % tubulin-high responders, % at 10 µM. 200,000 tested, 0.83% active. HeLa tubulin immunostaining HCS, 24 h; share of cells brighter than vehicle mean+2SD. AID 2205;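 active = plate Z-score above 3 for both tubulin-high and condensed-nucleus cell shares, with cell loss under 80%, at 10 µM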;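 also: anti alpha tubulin signal scored within the nucleus-defined area of each cell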
Lmaj promast: Leishmania major promastigote growth inhibition; Leishmania major promastigotes, resazurin fluorescence viability; inhibition, % at 10 µM; 200,000 tested, 9% active; in the data active = inhibition above about 50%;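 also: promastigotes grown with compound for 44 hours at 28 °C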
b-catenin transl: beta-catenin nuclear translocation modulation; HeLa beta-catenin nuclear translocation, immunofluorescence imaging; nuclear translocation activity, % at 5 µM; 190,000 tested, 0.3% active;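 active = nuclear translocation activity above 50% at 5 µM, with a well cell count of 50 or more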;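 also: per-cell ratio of nuclear to cytoplasmic median beta-catenin stain intensity; plate controls were DMSO negative control for no effect and GSK-3 inhibitor IX positive control for full effect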
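Test system: human HeLa cell line; Doses: 5 µM primary, 0.02–20 µM confirmation; Incubation: 24 h compound exposure, 37°C; Detection: beta-catenin immunofluorescence imaging with DAPI; Read-out: beta-catenin nuclear/cytoplasmic ratio, % activation.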
Ba/F3 V617F tox: lowers viability of Ba/F3 cells expressing EpoR and JAK2V617F; ATP luminescence; inhibition, % at 5.6 µM; 220,000 tested, 1.1% active; AID 1446;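 active = inhibition above the campaign mean plus 3 SD over all tested compounds, cut at about 24% in these data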;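 also: cytokine-independent growth of Ba/F3 cells driven by EpoR plus mutant JAK2; 0% = DMSO-treated cells and 100% = JAK inhibitor I control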
APP transl inh: APP translation inhibition; SH-SY5Y APP 5'UTR-luciferase reporter, luminescence; 190,000 tested, 0.82% active; AID 1285; inhibition, % at 2 µM;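 active = inhibition above a set limit, derived from the sample mean plus 3 SD, cut at about 45% in these data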
* = called active by the depositor; . = not tested or not shown. Rows were chosen to be rich in hits. Some 9.6% of all compounds tested hit in one or more screens of this group.

SMILES	BaF3 parental	MT stabilize HCS	Lmaj promast	b-catenin transl	Ba/F3 V617F tox	APP transl inh
Cc1ccc(NC(=O)c2ccccc2NS(=O)(=O)c2ccc(Cl)s2)cc1S(=O)(=O)N1CCOCC1	6.7	3.9	-4.4	-0.9	-1.1	-5.0
O=C(CNc1cccc(S(=O)(=O)N2CCOCC2)c1)N1CCc2ccccc21	1.2	.	.	-0.8	2.4	.
NC(=O)C1=C[C@@H](c2ccc(C(F)(F)F)cc2)C[C@@H](OCCCCO)O1	-2.3	1.8	-3.6	-3.1	-0.9	11.9
Cc1cccc2c(N=Nc3ccc(S(=O)(=O)Nc4ccc(Cl)cc4)cc3[N+](=O)[O-])c(O)[nH]c12	5.1	2.4	53.1*	0.0	2.2	-11.7
CSc1ccc(C(=S)N2CCN(Cc3ccccc3)CC2)cc1	1.3	3.9	93.7*	.	-0.6	-18.3
CN(C(=O)CSc1nc2cc(C(=O)O)ccc2c(=O)n1Cc1ccccc1)C1CCS(=O)(=O)C1 (stereo not drawn)	6.6	2.1	-1.5	0.8	3.7	-13.4
COc1cc(CNCCc2ccccc2)cc(Cl)c1OCc1ccccc1	7.8	2.6	91.1*	-0.6	0.9	7.3
CCN1CCN(c2cc(-c3ccccc3)nc3cc(-c4cccc(F)c4)nn23)CC1	6.6	2.9	68.2*	0.8	0.7	15.2
C/C=C(/C)C(=O)OC1c2c(ccc3ccc(=O)oc23)OC(C)(C)C1OC(C)=O (stereo not drawn)	8.4	2.7	67.4*	1.3	3.0	-13.2
Cc1ccc2ncnc(NCCCN3CCOCC3)c2c1	3.3	4.3	4.0	1.3	0.1	6.7
Cc1cccc(NC(=S)NCCC(c2ccccc2)c2ccccc2)c1	2.9	2.1	96.6*	.	-2.4	17.3
COc1ccc(COc2cc(-c3cccc(OC)c3)nc3ccc(NC(=O)c4cccnc4)cc23)cc1	9.5	8.1	99.9*	.	5.4	25.2
O=C(/C(=C/c1ccc(Cl)cc1)c1nc2ccccc2[nH]1)c1ccccc1	-1.9	46.7*	100.5*	-0.4	-3.1	-84.3
COc1ccc(CCn2c(=N)c(C(=O)N3CCN(C)CC3)cc3c(=O)n4ccccc4nc32)cc1	2.3	1.6	87.8*	-0.3	-0.9	.
Cc1cc(C)n(-c2ccc(Cl)c(C(=O)Nc3ccc(-c4nnc5n4CCCCC5)cc3)n2)n1	2.5	4.6	12.5	-4.0	-6.4	-49.4
COc1ccc(NC(=S)N2C3CCC2CC(NC(=O)NC24CC5CC(CC(C5)C2)C4)C3)c(OC)c1 (stereo not drawn)	6.9	1.1	-3.3	-0.3	-1.1	-10.5
COc1ccc([N+](=O)[O-])cc1NC(=O)C(C)Sc1nc(-c2ccccc2)cs1 (stereo not drawn)	9.2	3.0	7.5	-1.1	-1.2	-10.3
CN(C)CCCN=Cc1c(O)n(Cc2ccc3c(c2)OCO3)c(=O)c2ccccc12	3.3	7.3	98.3*	-2.4	4.5	-20.8
Cc1cc(C)c2nc(N3CCCC(C(=O)NCCN4CCOCC4)C3)sc2c1 (stereo not drawn)	7.3	3.4	7.0	-2.7	-3.7	-17.2
CCCCCN(C(=O)CCCSc1nncs1)c1c(N)n(CCCC)c(=O)[nH]c1=O	9.2	3.3	-2.2	0.2	3.9	-19.1
CCOC(=O)CC1C(=O)NCCN1C(=S)Nc1ccccc1 (stereo not drawn)	1.8	1.8	57.1*	-0.5	-6.0	-10.7
COc1cc(S(=O)(=O)Nc2cccc(C)c2)ccc1N=Cc1c(C)[nH]n(-c2ccccc2)c1=O	7.4	18.3*	56.9*	-2.4	0.2	8.9
Cc1cccc(OCCCn2ccnc2)c1	2.7	3.9	98.4*	0.3	-5.8	14.5
COc1ccc2cc3cc(C(=O)NCCN4CCN(Cc5ccccc5)CC4)oc3nc2c1	14.6	2.0	95.0*	0.5	10.4	0.0
Cc1occc1C(=O)NNC1=CC(=O)CC(C)(C)C1	6.4	2.2	15.8	.	-3.0	-5.6
Oc1c(CN2CCCCC2)cc(COCc2ccccc2)c2cccnc12	98.9*	17.5	100.5*	0.3	88.6*	85.1*
CCc1ccc(NC(=O)c2cccnc2)cc1	5.0	1.2	-6.7	-2.4	-0.1	-37.0
Cc1ccc(S(=O)(=O)C2(C(=O)N3CCCCCC3)CC2)cc1	1.3	3.4	-2.9	2.3	1.9	-57.2
CCCCNC(=O)c1sc(=S)n2c1[nH]c(=O)c1ccccc12	100.8*	5.2	-8.2	1.0	-1.9	5.4
O=C(Nc1ccccc1)Nc1cc(OCC(F)(F)F)cc(OCC(F)(F)F)c1	6.2	1.5	100.3*	.	23.3	4.0

Screens from PubChem.
